Assay results gathered from unrelated publications.
Lines come from different studies, so protocols differ.
Target: Phosphatidylinositol 4-phosphate 5-kinase type-1 alpha (PIP5K1A, Homo sapiens, UniProt Q99755)

SMILES	assay	conditions	remaining binding
O=C(Nc1c[nH]nc1C(=O)NC1CCNCC1)c1cc(F)cc(F)c1	binding, competition with immobilised ligand	1 µM	100%
Cc1cnn2ncc(-c3ccnc(N(C)C)n3)c2c1	binding	1 µM	100%
Nc1ncc2c(n1)-c1c([nH]c3ccc(C#CC4CC4)cc13)CCCC2	binding, competition with immobilised ligand	1 µM	99%
CN(c1ccnc(CNc2nc(Nc3ccc4c(c3)CC(=O)N4)ncc2C(F)(F)F)n1)S(C)(=O)=O	cell-free assay, competition with immobilised ligand	1 µM	12%
COc1ccnn2ncc(-c3ccnc(N(C)C)n3)c12	binding	1 µM	72%
O=C(O)c1cc(-c2ccc(C3CCNCC3)cc2)c2ccc(-c3ccc(C(F)(F)F)cc3)cc2c1	cell-free assay, competition with immobilised ligand	1 µM	78%
COc1cnc(Nc2cccc(S(N)(=O)=O)c2)nc1N1CCN(c2ccccc2)C(=O)C1	binding, competition with immobilised ligand	1 µM	89%
c1cnn2ncc(-c3ccnc(N4CCC45COC5)n3)c2c1	binding	1 µM	100%
Cc1nc(NC(=O)N2CCC[C@H]2C(N)=O)sc1-c1ccnc(C(C)(C)C(F)(F)F)c1	binding, competition with immobilised ligand	10 µM	59%
CC(=O)c1c(NS(C)(=O)=O)c2cc(-c3ccc(Cl)cc3)c(-c3ccc(Cl)cc3Cl)nc2n(C)c1=O	cell-free assay, competition with immobilised ligand	1 µM	97%
CN(CCCC(F)(F)F)c1nccc(-c2cnn3ncccc23)n1	binding	1 µM	100%
O=C(c1ccc(Nc2nccc(-c3cc4ccccc4s3)n2)cc1)N1CCC(N2CCCC2)CC1	binding, competition with immobilised ligand	1 µM	2.8%
CN(C)CC#Cc1ccc(OCCCc2sc(N3CCc4cccc(C(=O)Nc5nc6ccccc6s5)c4C3)nc2C(=O)O)c(F)c1	cell-free assay, competition with immobilised ligand	1 µM	100%
F[C@@H]1CCN(c2nccc(-c3cnn4ncccc34)n2)C1	binding	1 µM	100%
COc1ncc2cc3ccccc3nc2c1C#N	cell-free assay, competition with immobilised ligand	5 µM	100%
O=C(c1ccc(Nc2ncc(Cl)c(-c3cc4ccccc4s3)n2)cc1)N1CCC(N2CCCC2)CC1	binding, competition with immobilised ligand	1 µM	2.2%
N[C@@H]1CCN(c2nccc(-c3cnn4ncccc34)n2)C1	binding	1 µM	100%
Cc1c[nH]c2nccc(Oc3c(F)cc(Nc4cc(Cl)nc(N)n4)cc3F)c12	cell-free assay, competition with immobilised ligand	0.1 µM	68%
Cc1cnc(Nc2ccc(C(=O)N3CCC(N4CCCC4)CC3)cc2)nc1-c1cc2ccccc2s1	binding, competition with immobilised ligand	1 µM	1.5%
CCCOc1ccc([C@@H]2[C@@H](C(=O)O)[C@H](c3ccc4c(c3)OCO4)CN2CC(=O)Nc2c(CC)cccc2CC)cc1	cell-free assay, competition with immobilised ligand	1 µM	90%
C[C@H]1CCN(c2nccc(-c3cnn4ncccc34)n2)C1	binding	1 µM	47%
CNC(=O)[C@@H]1CC[C@@H](n2c(-c3ccc4cnccc4c3)nc3ccc(C(=O)NCc4cccc(C(N)=O)c4)cc32)C1	binding, competition with immobilised ligand	1 µM	92%
O=C(Nc1ccc(Oc2ccc(F)cc2)cc1)N1CCc2ncccc2[C@H]1c1ccc(F)cc1	cell-free assay, competition with immobilised ligand	1 µM	95%
